pIC50: −log10 of the molar value. Activity calls are given as the source filed them. The calls are words filed in the database; no cut-off is given here.
What was measured:
[1] = biological target: Tyrosine-protein phosphatase non-receptor type 6 (Homo sapiens, UniProt P29350); assay: Inhibition of catalytic domain of SHP-1 expressed in Escherichia coli assessed as p-nitrophenol release from pNPP substrate preincubated for 10 mins
Outline: (§1)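 IC50 values against the PTP panel, with enzymes prepared as described in the supplementary material. Values are means ± SD of two or more experiments.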

Mus musculus [2] = assay: Antiobesity activity in high fat diet-fed diabetic C57BL/6J Jms Slc mouse model assessed as decrease in non-esterified free fatty acid level in serum at 2.6 mg/day administered with food for 4 weeks; type: functional
Outline: (§2)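 DIO mice were fed HFD for 8 wk, then HFD containing 0.1% w/w compound (about 2.6 mg/day/mouse) for 4 wk. At the end of feeding, mice were deprived of food overnight. Serum total cholesterol, triglyceride and NEFA were then measured. Values are mean ± SEM.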

[3] = biological target: T1, Tyrosine-protein phosphatase non-receptor type 2 (Homo sapiens, UniProt P17706); assay: Inhibition of TC-PTP assessed as p-nitrophenol release from pNPP substrate preincubated for 10 mins; outline: as §1
T1 sequence (P17706 whole entry): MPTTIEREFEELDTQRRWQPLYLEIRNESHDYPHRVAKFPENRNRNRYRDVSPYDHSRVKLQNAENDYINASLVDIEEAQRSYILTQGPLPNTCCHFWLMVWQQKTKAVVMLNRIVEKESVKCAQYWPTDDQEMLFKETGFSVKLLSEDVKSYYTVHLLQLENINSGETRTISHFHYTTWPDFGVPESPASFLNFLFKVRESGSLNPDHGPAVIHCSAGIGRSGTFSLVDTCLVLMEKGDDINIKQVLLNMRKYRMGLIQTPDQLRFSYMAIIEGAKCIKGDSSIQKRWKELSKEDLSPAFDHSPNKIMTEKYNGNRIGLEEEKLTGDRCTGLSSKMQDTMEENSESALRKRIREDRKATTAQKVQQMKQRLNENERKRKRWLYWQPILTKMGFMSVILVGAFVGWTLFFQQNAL

Mus musculus [4] = assay: Antidiabetic activity in high fat diet-fed diabetic C57BL/6J Jms Slc mouse model assessed as normalization of blood glucose level at 2.6 mg/day administered with food for 4 weeks measured 90 mins after last dose by glucose tolerance test; type: functional, organism-based
Outline: (§3)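 Mice were male C57BL/6J Jms Slc, 5 wk old after 1 wk acclimatization. They were fed a 45%-fat HFD for 8 wk, then HFD with compound mixed in (1.0 g/kg diet, about 2.6 mg/day/mouse, 78 mg/day/kg) for 4 wk. Each mouse was fasted 6 h from the start of the light cycle and fasting glucose was measured. Glucose 1.0 g/kg was then given i.p., with readings at 60 and 90 min.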

Mus musculus [5] = assay: Antidiabetic activity in high fat diet-fed diabetic C57BL/6J Jms Slc mouse model assessed as normalization of fasting blood glucose level at 2.6 mg/day administered with food for 4 weeks measured 60 mins after last dose by glucose tolerance test in presence of glucose; type: functional, organism-based; outline: as §3
[6] = biological target: T2, Peroxisome proliferator-activated receptor gamma (Homo sapiens) (UniProt P37231); assay: Agonist activity at PPARgamma expressed in HepG2 cells co-expressing PPRE assessed as concentration required for maximal activation after 24 hrs by luciferase reporter gene assay; type: functional, cell-based
T2 sequence (whole entry): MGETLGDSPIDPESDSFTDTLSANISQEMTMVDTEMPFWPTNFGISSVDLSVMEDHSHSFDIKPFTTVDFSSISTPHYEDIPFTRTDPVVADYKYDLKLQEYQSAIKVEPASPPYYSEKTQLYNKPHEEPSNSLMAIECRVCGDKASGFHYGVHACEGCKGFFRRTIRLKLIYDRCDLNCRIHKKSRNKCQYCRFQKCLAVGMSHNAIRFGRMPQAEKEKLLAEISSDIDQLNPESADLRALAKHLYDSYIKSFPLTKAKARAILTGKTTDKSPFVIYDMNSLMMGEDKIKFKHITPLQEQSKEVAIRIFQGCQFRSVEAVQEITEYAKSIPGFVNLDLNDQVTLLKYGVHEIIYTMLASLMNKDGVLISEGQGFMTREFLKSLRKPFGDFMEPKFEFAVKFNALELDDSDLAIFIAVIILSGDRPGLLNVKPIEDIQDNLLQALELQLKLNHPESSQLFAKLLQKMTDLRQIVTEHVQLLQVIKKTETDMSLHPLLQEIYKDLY

Mus musculus [7] = assay: Antiobesity activity in high fat diet-fed diabetic C57BL/6J Jms Slc mouse model assessed as decrease in serum triglyceride level at 2.6 mg/day administered with food for 4 weeks; type: functional; outline: as §2
Mus musculus [8] = assay: Toxicity in high fat diet-fed diabetic C57BL/6J Jms Slc mouse model assessed as change in weight of lung at 2.6 mg/day administered with food for 4 weeks; type: organism-based; conditions: in vivo, po, 672 h
Outline: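 At the end of the 4 wk in-feed dosing (about 2.6 mg/day/mouse in HFD), liver, kidney and lung weights were compared across the lean LFD, HFD control and treated groups.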

Mus musculus [9] = assay: Antidiabetic activity in high fat diet-fed diabetic C57BL/6J Jms Slc mouse model assessed as normalization of blood glucose level at 2.6 mg/day administered with food for 4 weeks measured 60 mins after last dose by glucose tolerance test; type: functional, organism-based; outline: as §3
Mus musculus [10] = assay: Antidiabetic activity in high fat diet-fed diabetic C57BL/6J Jms Slc mouse model assessed as normalization of fasting blood glucose level at 2.6 mg/day administered with food for 4 weeks measured 90 mins after last dose by glucose tolerance test in presence of glucose; type: functional, organism-based; outline: as §3
Mus musculus [11] = assay: Antiobesity activity in high fat diet-fed diabetic C57BL/6J Jms Slc mouse model assessed as weight gain/kcal at 2.6 mg/day administered with food for 4 weeks; type: functional
Outline: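 DIO male C57BL/6J Jms Slc mice were fed a 45%-fat HFD for 8 wk, then HFD with 0.1% w/w compound in feed (about 2.6 mg/day/mouse) for 4 wk. A 10%-fat LFD lean group ran throughout. Measures were weight gain, feed efficiency (weight gain/kcal ×100), and epididymal and retroperitoneal fat pad weights. n = 8/group; mean ± SEM; one-way ANOVA.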

[12] = biological target: Receptor-type tyrosine-protein phosphatase F (Homo sapiens, UniProt P10586); assay: Inhibition of membrane proximal catalytic domain of LAR-D1 assessed as p-nitrophenol release from pNPP substrate preincubated for 10 mins; outline: as §1
Chain of Receptor-type tyrosine-protein phosphatase F (P10586 whole entry, the tested form may be a part): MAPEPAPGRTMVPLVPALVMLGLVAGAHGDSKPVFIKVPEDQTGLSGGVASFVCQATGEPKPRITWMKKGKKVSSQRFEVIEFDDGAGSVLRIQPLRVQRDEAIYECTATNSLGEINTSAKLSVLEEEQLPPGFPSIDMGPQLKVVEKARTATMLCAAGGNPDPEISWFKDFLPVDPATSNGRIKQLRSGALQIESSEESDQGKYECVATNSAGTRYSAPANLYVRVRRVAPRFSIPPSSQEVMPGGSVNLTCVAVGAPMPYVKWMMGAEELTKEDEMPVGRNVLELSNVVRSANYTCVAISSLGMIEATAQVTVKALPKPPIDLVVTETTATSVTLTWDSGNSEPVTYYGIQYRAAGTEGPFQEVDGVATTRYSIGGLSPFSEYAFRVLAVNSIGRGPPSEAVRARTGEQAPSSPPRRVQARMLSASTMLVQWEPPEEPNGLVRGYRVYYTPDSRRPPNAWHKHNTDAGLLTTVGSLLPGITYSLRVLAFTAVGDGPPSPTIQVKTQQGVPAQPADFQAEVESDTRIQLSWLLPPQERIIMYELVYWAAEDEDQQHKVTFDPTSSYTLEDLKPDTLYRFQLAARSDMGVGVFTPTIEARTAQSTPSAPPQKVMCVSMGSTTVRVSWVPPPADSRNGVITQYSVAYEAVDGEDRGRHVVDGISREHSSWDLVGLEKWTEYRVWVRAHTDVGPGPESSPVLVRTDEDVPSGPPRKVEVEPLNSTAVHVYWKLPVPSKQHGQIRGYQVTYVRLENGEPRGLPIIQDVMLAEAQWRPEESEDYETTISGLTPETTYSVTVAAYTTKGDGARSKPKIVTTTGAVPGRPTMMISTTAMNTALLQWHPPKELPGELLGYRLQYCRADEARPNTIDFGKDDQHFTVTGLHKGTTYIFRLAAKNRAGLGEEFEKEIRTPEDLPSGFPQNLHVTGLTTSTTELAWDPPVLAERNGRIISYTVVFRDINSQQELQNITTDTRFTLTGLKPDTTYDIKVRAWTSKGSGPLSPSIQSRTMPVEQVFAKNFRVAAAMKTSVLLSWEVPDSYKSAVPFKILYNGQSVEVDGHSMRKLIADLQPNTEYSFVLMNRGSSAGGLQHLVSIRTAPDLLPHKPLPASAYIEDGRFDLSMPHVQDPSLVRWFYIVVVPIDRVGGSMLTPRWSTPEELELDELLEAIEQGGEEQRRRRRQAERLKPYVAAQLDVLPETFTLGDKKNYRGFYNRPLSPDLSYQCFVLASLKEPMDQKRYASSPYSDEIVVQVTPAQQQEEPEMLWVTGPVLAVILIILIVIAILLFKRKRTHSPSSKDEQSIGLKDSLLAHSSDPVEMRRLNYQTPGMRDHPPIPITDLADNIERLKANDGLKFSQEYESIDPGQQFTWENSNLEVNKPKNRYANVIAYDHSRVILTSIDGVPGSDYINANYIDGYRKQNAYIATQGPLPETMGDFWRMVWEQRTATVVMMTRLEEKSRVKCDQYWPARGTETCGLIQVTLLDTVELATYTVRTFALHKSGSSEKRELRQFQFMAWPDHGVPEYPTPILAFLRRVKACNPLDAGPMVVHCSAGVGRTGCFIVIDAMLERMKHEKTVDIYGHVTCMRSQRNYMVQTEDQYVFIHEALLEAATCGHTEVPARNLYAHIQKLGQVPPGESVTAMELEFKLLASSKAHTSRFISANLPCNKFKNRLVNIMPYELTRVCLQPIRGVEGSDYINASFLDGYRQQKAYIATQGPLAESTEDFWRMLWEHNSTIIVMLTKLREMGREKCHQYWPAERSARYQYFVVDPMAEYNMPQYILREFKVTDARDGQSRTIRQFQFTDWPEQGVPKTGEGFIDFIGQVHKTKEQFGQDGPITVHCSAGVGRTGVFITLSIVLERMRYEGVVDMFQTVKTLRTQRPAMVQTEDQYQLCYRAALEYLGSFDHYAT

Chain of Tyrosine-protein phosphatase non-receptor type 6 (P29350 whole entry, the tested form may be a part): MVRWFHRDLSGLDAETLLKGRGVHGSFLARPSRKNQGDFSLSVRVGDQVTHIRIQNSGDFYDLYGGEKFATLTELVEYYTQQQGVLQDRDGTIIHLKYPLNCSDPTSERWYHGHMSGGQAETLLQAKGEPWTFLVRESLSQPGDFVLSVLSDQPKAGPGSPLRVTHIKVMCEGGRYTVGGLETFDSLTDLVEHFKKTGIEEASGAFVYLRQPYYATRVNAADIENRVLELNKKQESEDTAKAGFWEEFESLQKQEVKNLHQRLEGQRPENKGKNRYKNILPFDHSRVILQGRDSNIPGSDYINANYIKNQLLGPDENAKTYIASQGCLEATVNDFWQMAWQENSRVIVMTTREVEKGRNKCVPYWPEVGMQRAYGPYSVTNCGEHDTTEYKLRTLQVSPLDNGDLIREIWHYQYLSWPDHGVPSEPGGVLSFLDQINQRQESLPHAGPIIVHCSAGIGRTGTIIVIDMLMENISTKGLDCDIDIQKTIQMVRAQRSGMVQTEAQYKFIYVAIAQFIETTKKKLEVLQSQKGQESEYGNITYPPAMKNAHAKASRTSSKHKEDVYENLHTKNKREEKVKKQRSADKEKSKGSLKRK

pIC50 [1]: 5.52
pIC50 [3]: 4.72
Activity [6]: 1.5 µM
pIC50 [12]: < 4.00
Structure (SMILES): Cc1ccc(S(=O)(=O)Oc2cc(OCc3ccc(C(F)(F)F)cc3)c(/C=C3\SC(=O)NC3=O)cc2Br)cc1
Activity (Mus musculus [2]): 0.2 mM
Activity (Mus musculus [4]): Active
Activity (Mus musculus [5]): inactive
Activity (Mus musculus [7]): 76 mg/dL
Activity (Mus musculus [8]): Non-toxic
Activity (Mus musculus [9]): Active
Activity (Mus musculus [10]): inactive
feed efficiency (Mus musculus [11]): 0.57 g/100 kcal

Source: ChEMBL document CHEMBL1800016, “Novel thiazolidinedione derivatives with anti-obesity effects: dual action as PTP1B inhibitors and PPAR-γ activators” (Bioorg Med Chem Lett, 2010)
